Data as given in the array DNA melting data of Ke et al. (doi:10.1101/2024.01.08.574731).

Experiments:
[1] = melting temperature; fluorescence melt of hairpins on a sequencing array, two-state fit, raised by 9.35 °C to match UV melts; conditions: sodium 0.088 M
Outline: (§1)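 With Cy3 and quencher oligos annealed, library hairpins on a sequenced MiSeq flow cell were imaged for Cy3 fluorescence in 50 mM Na-HEPES pH 8.0, 25 mM NaCl, in 2.5 °C steps up to 60 °C. Melting temperature and folding enthalpy were derived from bootstrapped two-state fits of signals normalised to pre-quench Cy3 and to control constructs. Four replicates were combined by inverse variance, with fitted temperatures raised by 9.35 °C to match UV melts.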

[2] = folding enthalpy; higher = less favourable; fluorescence melt of hairpins on a sequencing array, two-state fit; conditions: sodium 0.088 M
Outline: as §1

Row | Sequence | Tm [1] [°C] | folding enthalpy [2] [kcal/mol]
1 | GCCGGTTCGAAAGAAGGC (((..(((....)))))) | 38.8 | -22.8
2 | GCTTTGCGAAAGCAGAGC (((.(((....))).))) | 56.5 | -43.8
3 | GGGTTGGGAAACCAACTC (.(((((....))))).) | 49.7 | -21.9
4 | GCGGAGCGAAAGCCTCGC (((..((....))..))) | 50.5 | -13.8
5 | GCCCATGGAAACATGAGC ((.((((....)))).)) | 43.1 | -27.9
6 | GCCTTGGGAAACCAGGGC (((.(((....))).))) | 52.7 | -46.8
7 | GATCCAGACGTGGATC ((((((....)))))) | 53.2 | -45.1
8 | GCTGTCGAAAGACCGAGC ((((((....)))..))) | 37 | -21
9 | GAATCAGGAAACTGGTTC (((.(((....))).))) | 42.6 | -31.2
10 | GATCAAGTTCTTGATC ((((((....)))))) | 49.7 | -38.6
11 | GATCCTACATAGGATC ((((((....)))))) | 52.8 | -35.5
12 | GCTCGTGCGAAAGCAAGC (((..(((....)))))) | 45.5 | -7.01
13 | CGTTCGGAAACGACTACG ((((((....)))..))) | 29 | -12.6
14 | GCCTAGCGAAAGCTGCGC ((..(((....)))..)) | 49.6 | -17.6
15 | GCTGGGCGAAAGCGCCGC ((.(.((....)).).)) | 47.4 | -18.2
16 | GCCGTGCGAAAGCCCTGC ((.(.((....)).).)) | 30.3 | -9.62
17 | GGAAAGAAATTTCC (((((....))))) | 29.5 | -18.9
18 | GATCGATAATCGATC ((((((...)))))) | 49.5 | -37.7
19 | GGAAAAGGAAACTTTTCC (((((((....))))))) | 52.7 | -39.6
20 | GGGTCCGAAAGGAGGCCC ((((((....)))..))) | 50.3 | -18.7
21 | GCAGCGCGAAAGCATTGC (((..((....))..))) | 40.9 | -14
22 | GTCCAGGCGAAAGCCGAC (((..(((....)))))) | 37 | -9.61
23 | GTGGGCGAAAGCCTCAC ((((((....))).))) | 51.9 | -15.5
24 | GCGGTAACCCGC ((((....)))) | 54.2 | -27.8

Row | Sequence | Tm [1] [°C] | folding enthalpy [2] [kcal/mol]
25 | GTACCCGGAAACGGGCAC ((.((((....)))).)) | 50 | -18.7
26 | GGCATGCGAAAGCAGCC (((.(((....)))))) | 64.3 | -21.6
27 | GCCTACACGAAAGTGGGC (((..(((....)))))) | 50.5 | -22.2
28 | GGATGCGCGAAAGCGTCC (((..(((....)))))) | 41 | -12.3
29 | GTTTTCGAAAGAACAAC ((((((....))).))) | 30.5 | -12.2
30 | GGTAAACGAAAGTTCACC (((.(((....))).))) | 40.4 | -28.6
31 | GATCCCTGTGGGATC ((((((...)))))) | 66.7 | -35
32 | GATCTTAACGAAGATC ((((((....)))))) | 40 | -29.9
33 | GTCTCCGAAAGGAGAGAC ((((((....)))..))) | 48 | -11.4
34 | GCTATGCGAAAGCACGGC ((..(((....)))..)) | 41.4 | -17.7
35 | GTTGGCGAAAGCCCGAAC ((((((....)))..))) | 24.2 | -9.07
36 | CGGCCGGAAACGGGCCCG ((((((....)))..))) | 46.8 | -9.66
37 | GCGATCCGAAAGGACCGC (((.(((....))).))) | 63.2 | -36.1
38 | GATCCGCGCCCGGATC ((((((....)))))) | 56.5 | -45.8
39 | GGACTTCGAAAGAACTCC (((.(((....))).))) | 29.6 | -13.2
40 | GACGGCCGAAAGGCGGTC (((.(((....))).))) | 67.9 | -25.1
41 | GGCAGAACGAAAGTTGCC (((..(((....)))))) | 50.9 | -27.2
42 | GCGACGGTCGC ((((...)))) | 48.7 | -28.4
43 | GCGAGGATCGC ((((...)))) | 59.4 | -23.7
44 | GCATCCGAAAGGAGTGC ((((((....))).))) | 51.2 | -22.5
45 | GCGATGCGAAAGCCTAGC ((.(.((....)).).)) | 45 | -21.8
46 | GCTCAGCGAAAGCCCAGC (((..((....))..))) | 37.2 | -12.1
47 | GGCCAAGGAAACTCAGCC (((..((....))..))) | 30.2 | -11.7
